Measured values as given in the EternaBench riboswitch data.

Test system: MS2 coat protein
Experiment: apparent Kd, MS2 coat protein; higher = weaker binding; RNA-MaP array; FMN 200 µM where present
How it was run: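 Each design was made on Illumina sequencing-chip clusters by stalled E. coli RNA polymerase and titrated with SNAP-549-labelled MS2 coat protein from 0.7 or 1.5 nM, doubling to 3 µM, in the absence and then the presence of constant ligand. The buffer was 100 mM Tris-HCl pH 7.5, 80 mM KCl, 4 mM MgCl2, BSA, DTT, yeast tRNA and Tween-20. The apparent Kd is the median of filtered per-cluster fits of binding curves, with green signal normalised to red-channel RNA signal and control-cluster median Fmax.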

[1] = designed as: OFF switch for flavin mononucleotide, no ligand
[2] = ligand present: flavin mononucleotide, designed as: OFF switch for flavin mononucleotide
[3] = designed as: ON switch for flavin mononucleotide, no ligand
[4] = ligand present: flavin mononucleotide, designed as: ON switch for flavin mononucleotide

| Sequence | apparent Kd [1] [nM] | apparent Kd [2] [nM] | apparent Kd [3] [nM] | apparent Kd [4] [nM] |
| --- | --- | --- | --- | --- |
| AUAGGAUUGCGAGGAUAUUAGCGCGGGCCUUCAGACUUACGAAAUGACAUGAGGAUCACCCAUGUUAAGAAGGCGCAUCAAAUG | 6.58 | 58.3 |  |  |
| GGCGACCUAGGAUAUACAUGAGGAUCACCCAUGUUUAUCUAUUAGAUGAAGACGGGUUGUAGAAGGAGGAUAUU | 15.5 | 18.2 |  |  |
| AGUUGGCGAGGAUAUACAUGAGGAUCACCCAUGUGAAAUAUAAUAGUGAGGAAGAAAAGUAGAAGGCGCUGACA | 48.3 | 281 |  |  |
| UCAUAUUUACAAGGAUAUCAAUUAUUUAUACAUCCUACAUGAGGAUCACCCAUGUUAAUAUAUUUUGAGAAGGUGUAUUGUCGG |  |  | 32.1 | 31.2 |
| AGUAGUUUAACAUGAGGAUCACCCAUGUAUCUAUCUGUAACCUAGGAUAUGGACGUUGUAUUUAACCAGAAGGAGGAUCGUUUA |  |  | 28.5 | 17 |
| GUUUUGAUAGGAUAUACAUGAGGAUCACCCAUGUCCCACCGGUUACCUAUGACCAUAUGUAGAAGGAUCGUUUG | 51.7 | 78.9 |  |  |
| UGUCGGAGCUGAGGAUAUUACAUGAGGAUCACCCAUGUAUGAACCAAUAGCUGGAAACAGCAAUGUAAGAAGGCUGCUCCGACA | 5.65 | 34.1 |  |  |
| CCUCCCAAGUAAGGAUAUCGGCCAUAGUUAACUCGAGAAGGUACAUGAGGAUCACCCAUGUCGUCCCUACAGACUCCUCCCUCC | 9.19 | 9.15 |  |  |
| UUCUACAAGUAAGGAUAUCGGCUAUAGUUAACUCGAGAAGGUACAUGAGGAUCACCCAUGUAGUAGAUACAGACUACUGGCUUG | 10.9 | 13.3 |  |  |
| GACGUGUGAGGAUAUGCCGUGCCGGUCCGGAAGGUUCGGGUGCAGAAGGCACAUGAGGAUCACCCAUGUGUAAG | 23.4 | 32.5 |  |  |
| GGAGCAACAUGAGGAUCACCCAUGUAGGAUAUCGCUAUUGUAAUCAUGAAACAUGAUUACAAUAGCGAGAAGGACAUAUGCUCC | 6.02 | 9.16 |  |  |
| AAGAUGCGGAUAGGAUAUGGAAAGAAGGAAAGACCAGAAGGAUUGGUCAUAUAACAUGAGGAUCACCCAUGUAUAUGUUGUGAA | 17.8 | 17.7 |  |  |
| AAUGUCUGAGGAUAUCGUUUUUUGUACAUGAGGAUCACCCAUGUUUUAUUUUGUAUAUUACGAGAAGGCAGUGGAA | 24.1 | 18.5 |  |  |
| GGACAUGUACAGAAGGGCAAUUUAUUUAUUGAUUAUUUAGUUCUGUAUUGCAGGAUAUGUAAAACAUGAGGAUCACCCAUGUCC |  |  | 73.5 | 56.4 |
| UGUAAUUAGUAAGGAUAUACUAGUGAUUAGCUUGUAGAAGGUACAGUCUUAUGUAUAACAAAUUAACAUGAGGAUCACCCAUGU |  |  | 10.2 | 8.74 |
| AUUAUACAUGAGGAUCACCCAUGUAAUUAAUCUAGUAAGAUCUAGGAUAUCAGCUCGAAUAGAGCUGAGAAGGAGAUCACAUGU |  |  | 53.6 | 20.7 |
| AGAUACAACCAGAAGGACAUGAGGAUCACCCAUGUAGGAUAUGGGUUACACGUUCCUGUGAAUUGUAACGACGCUACGUAGAGU |  |  | 178 | 15 |
| CGAUAGGACAGAGGAUAUACACAUGAGGAUCACCCAUGUAAUUACAAUUCUUAAGAUUCUAACAUGUAGAAGGCUGUCCUAUCG | 40.2 | 19.3 |  |  |
| UGUUGUAUUACAGGAUAUCUAUGAUUUUUAUUUAGAGAAGGGUAUUCACAUGAGGAUCACCCAUGUAUAUACGAGGAAGUUGUG |  |  | 46.1 | 51.7 |
| UGUGCGUUGAUCUUCGAUCGGAGUACAUGAGGAUCACCCAUGUAGGAUAUUCAAAGACGCAGAUAGGAGAAGGACAUCGGAUUA | 9.63 | 8.83 |  |  |
| GCACGGAGUGUAGGAUAUUAGUGCGAUUAGCACUGAGAAGGACAUGAGGAUCACCCAUGUUCCUCAAUAACAUACCUUCCGUGC | 13.8 | 10.6 |  |  |
| AAUAGGCGAGGAUAUACAUGAGGAUCACCCAUGUAAGUAAGCCUGGCUGAAACUAAAUGUAGAAGGCGCAAUAA | 14.3 | 43.1 |  |  |
| CGAUAGGACAGAGGAUAUACACAUGAGGAUCACCCAUGUGAUUACAACUCUUAAGAUUCAAACAUGUAGAAGGCUGUCCUAUCG | 11.9 | 30.4 |  |  |
| CACCGUUACGUAGGAUAUAGUACAUGAGGAUCACCCAUGUAAUAAAUGAGAAUUUCGGAUGUAUGCUAGAAGGACGAAAUCGGC | 53 | 49.1 |  |  |

| Sequence | apparent Kd [1] [nM] | apparent Kd [2] [nM] | apparent Kd [3] [nM] | apparent Kd [4] [nM] |
| --- | --- | --- | --- | --- |
| CAUGUGUAAGGAUAUGACAAUGGUAUCUUCGGAUACCAUUGUCAGAAGGUACAUGAGGAUCACCCAUGUACAUC | 14.3 | 16.8 |  |  |
| CCUCAGUAAGGAUAUCAGCUUAUAAGGUUGGUAAUGAGAGCUGAGAAGGUACAUGAGGAUCACCCAUGUUAGUU | 27.1 | 95.7 |  |  |
| AAUGAGCAGUAGAAGGCAUGUCUACGGACAUGAGGAUCACCCAUGUUGUGAAUCCGAAAGGAGCAUGAGGAUAUACUGCUCUAA |  |  | 70.7 | 14.7 |
| GGAUCGAUAGUGAGGAUAUACCACUGGAUACAGUGGUAGAAGGCACAUGAGGAUCACCCAUGUCCUAACGAUCC | 20.6 | 99.4 |  |  |
| AACAAUCUAUCUGAGGAUAUCAUGUCAAAGACAUGAGGAUCACCCAUGUACCAGGAAACUGGAUAUGAGAAGGCAGAUAGAUUGA |  |  | 199 | 22.8 |
| UGCAUGUCAGGAUAUCGUGCAUACAACGAAAGUUCUAUGUGCGAGAAGGGACAUGAGGAUCACCCAUGUCUUCG | 24 | 67.4 |  |  |
| UGAUCUAUGUAGAAGGCCCAUAUCUAUAUUUAGGGAGGAUAUACAUGAGGAUCACCCAUGUAUAGAGCUAGUGGACUAGUCACC | 20.9 | 47.1 |  |  |
| GUCAGCUCGUGAGGAUAUACAACACUGCAUCGGCAGUGUAUUAAGAUCACAUGAGGAUCACCCAUGUAGAAGGCACGAGCUGAU | 13 | 246 |  |  |
| GGAUAGUGUCGUUAUCCGUAGCGAACAUGAGGAUCACCCAUGUAGGAUAUGUUAUUAAACUAAUAACAGAAGGGCGUUGGUCUC | 121 | 147 |  |  |
| UCUAGGGACGCAGGAUAUGGAGUGAGUGUCUAUCACAUGAGGAUCACCCAUGUUUGGGUCUCACGCUAGAAGGGCGAAUGUGGG |  |  | 357 | 63.5 |
| AUGGUACAUGAGGAUCACCCAUGUUAGGAUAUCGCGUGUUCUAAAACUAAGAGAUACACGAGAAGGGACGACAU | 90.2 | 67.7 |  |  |
| AUCUGGUCCUUACGCCCACAUGAGGAUCACCCAUGUCAGGCACAGGAUAUCCCGGGAGCUUUGGUGGAGAAGGGUGCCCUUGGG | 55.6 | 100 |  |  |
| GCACUGGAUGUAGGAUAUCAGGACGAUAAGUCCUGAGAAGGACAUGAGGAUCACCCAUGUAAAACUCAACCAGUGCAUAAUAUA | 14.5 | 18.5 |  |  |
| UGACCAGUCCAGAAGGUGACGUCUGCAACUAGUCAAGGAUAUGGGUUGGUUCACGGUCGGCUACAUGAGGAUCACCCAUGUACC |  |  | 8.26 | 5.87 |
| UUAAUCUAUACAGGAUAUCCAUACGCUGCAUACGGAGAAGGGUAACAAUCAUGAGGACAUGAGGAUCACCCAUGUUUUGAGCAU |  |  | 42.8 | 26.3 |
| AGCUAGUGAGGAUAUACAAGAAUAUAAACGAACAUAAAGGGACAUGAGGAUCACCCAUGUAGAAGGCACUAGCA | 37.6 | 243 |  |  |
| UAAGACUAGCAUUGGUAUCUCCACAUGAGGAUCACCCAUGUUUAGGAUAUGAGCAGCAAAGCUGCUUAGAAGGAGACGCUAGUC | 7.26 | 7.21 |  |  |
| GUAAUUAAGAGAGGAUAUUGACAUGAGGAUCACCCAUGUAUUUGGGAGUGUUUACUGAAUUCUUACGAGAAGGCUUUUAAAUAC | 89.2 | 178 |  |  |
| GCCAGGAUGUGAGGAUAUGCUGAGGAUACCUCAGCAGAAGGCACAUGAGGAUCACCCAUGUACACUUAUCAUAAAUACCCUGGC | 13.5 | 18.1 |  |  |
| GGAUUACAUGAGGAUCACCCAUGUAGAAGGCGCCUGGGAGACCAGCGCGAGGUAGAAGACCCGGGCGAGGAUAUACAGGAGGGC | 25.5 | 56.4 |  |  |
| UUAUUUUGUCAAGGAUAUGUAUUAUUGAUUUGAAAACAUGAGGAUCACCCAUGUAUAUGGUGGGAACAGAAGGUGAAUAAGUAA | 248 | 235 |  |  |
| AUCAGCUCGUCAGGAUAUACGUCACUGCGUCAGCAGUGUGGUCAGAUCACAUGAGGAUCACCCAUGUAGAAGGGACGAGCUGAU | 28.6 | 549 |  |  |
| CCGGAUAUGCAGGAUAUCGUAUCGGAUACGAUACGAGAAGGGUAUACAUGAGGAUCACCCAUGUGCCUUACCGG | 19.3 | 20 |  |  |
| CACGGACAUGAGGAUCACCCAUGUGAGGAUAUGCUCUACGAACGUUUUCCCACGAGAAGCAGAAGGCACAUUUC | 78.2 | 135 |  |  |
